# In ChEMBL document CHEMBL1932980, “Structure-activity relationships of 2-amino-3-aroyl-4-[(4-arylpiperazin-1-yl)methyl]thiophenes. Part 2: Probing the influence of diverse substituents at the phenyl of the arylpiperazine moiety on allosteric enhancer activity at the A₁ adenosine receptor” (Bioorg Med Chem, 2012):
# What was measured:
# [1] = target: T1, Adenosine receptor A1 (Homo sapiens) (UniProt P30542); test: Allosteric enhancer activity at recombinant human A1 adenosine receptor expressed in CHO cells assessed as change in forskolin-induced cAMP production at 0.1 uM after 6 mins by radioimmunoassay; assay type: functional, cell-based
# T1 sequence (whole entry): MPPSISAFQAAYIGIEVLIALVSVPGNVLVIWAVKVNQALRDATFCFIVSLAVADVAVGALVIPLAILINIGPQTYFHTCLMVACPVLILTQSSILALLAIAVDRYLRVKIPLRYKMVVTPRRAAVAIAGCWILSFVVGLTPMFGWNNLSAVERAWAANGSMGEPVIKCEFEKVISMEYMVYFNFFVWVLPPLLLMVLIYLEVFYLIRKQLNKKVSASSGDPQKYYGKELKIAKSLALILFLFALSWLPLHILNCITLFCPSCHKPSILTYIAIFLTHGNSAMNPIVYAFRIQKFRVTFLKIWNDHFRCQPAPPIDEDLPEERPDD
# Summary of the method: (§1)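 hA1CHO cells (about 8000 fmol/mg protein) thawed from low-passage stocks, grown in Ham's F-12 with 10% FBS and G-418, then plated 48 h. Test compound at 0.01, 0.1, 1 or 10 µM with CPA (0.05–0.1 nM) for 6 min at 36 °C. Stopped with HCl (final 50 mM). cAMP in acidified extracts measured by radioimmunoassay. Reference enhancer run in each experiment. Four experiments per concentration.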
# [2] = target: T1, Adenosine receptor A1 (Homo sapiens); test: Allosteric enhancer activity at recombinant human A1 adenosine receptor expressed in CHO cells assessed as change in forskolin-induced cAMP production at 10 uM after 6 mins by radioimmunoassay; assay type: functional, cell-based; summary of the method: as §1
# [3] = target: T2, Adenosine receptor A3 (Homo sapiens) (UniProt P0DMS8); test: Displacement of [3H]MRE3008F20 from recombinant human A3 adenosine receptor expressed in CHO cells at 10 uM after 120 mins by scintillation counting; assay type: cell-based
# T2 sequence (whole entry): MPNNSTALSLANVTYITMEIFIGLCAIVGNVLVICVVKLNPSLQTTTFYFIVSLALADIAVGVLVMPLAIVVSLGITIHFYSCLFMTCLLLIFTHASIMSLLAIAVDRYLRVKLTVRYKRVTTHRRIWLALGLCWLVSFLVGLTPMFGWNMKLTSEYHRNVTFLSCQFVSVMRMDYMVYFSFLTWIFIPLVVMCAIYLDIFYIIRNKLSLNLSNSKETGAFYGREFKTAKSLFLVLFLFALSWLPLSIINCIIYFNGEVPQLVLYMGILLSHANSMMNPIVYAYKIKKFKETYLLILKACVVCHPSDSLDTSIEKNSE
# Summary of the method: (§2)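 Membranes from hA3CHO cells incubated with 2 nM [3H]MRE 3008F20 in 50 mM Tris–HCl, 10 mM MgCl2, 1 mM EDTA, pH 7.4 at 4 °C for 120 min. Compound added from a 100-fold DMSO stock, 1% DMSO final, also in controls. Separated by GF/B filtration and counted by scintillation. Result given as % of control specific binding.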
# [4] = target: T1, Adenosine receptor A1 (Homo sapiens); test: Binding affinity to recombinant human A1 adenosine receptor allosteric site expressed in CHO cells assessed as potentiation of CCPA-induced [3H]DPCPX displacement at 10 uM after 90 mins relative to control; assay type: cell-based
# Summary of the method: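 Competition of CCPA (0.01 nM–1 µM) against 1 nM [3H]DPCPX on hA1CHO membranes, run in triplicate, 90 min at 25 °C, in 50 mM Tris–HCl pH 7.4, with or without test compound at 10 µM. Nonspecific binding taken with 1 µM DPCPX. Ki by Cheng–Prusoff. Shift = Ki(CCPA)/Ki(CCPA + 10 µM compound).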
# [5] = target: T1, Adenosine receptor A1 (Homo sapiens); test: Allosteric enhancer activity at recombinant human A1 adenosine receptor expressed in CHO cells assessed as change in forskolin-induced cAMP production at 0.01 uM after 6 mins by radioimmunoassay; assay type: functional, cell-based; summary of the method: as §1
# [6] = target: T1, Adenosine receptor A1 (Homo sapiens); test: Binding affinity to recombinant human A1 adenosine receptor allosteric site expressed in CHO cells assessed as [3H]DPCPX Bmax shift at 10 uM after 90 mins relative to control; assay type: cell-based
# Summary of the method: (§3)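 Saturation binding of [3H]DPCPX (0.05–20 nM) to hA1CHO membranes, run in triplicate, 90 min at 25 °C, in 50 mM Tris–HCl pH 7.4, with or without test compound at final 10 µM. Nonspecific binding taken with 1 µM DPCPX. KD and Bmax fitted by LIGAND. Shift is the fold of Bmax increase over control.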
# [7] = target: Adenosine receptor A2a (Homo sapiens) (UniProt P29274); test: Displacement of [3H]ZM241385 from recombinant human A2A adenosine receptor expressed in CHO cells at 10 uM after 60 mins by scintillation counting; assay type: cell-based
# Chain of Adenosine receptor A2a (Homo sapiens) (P29274 whole entry): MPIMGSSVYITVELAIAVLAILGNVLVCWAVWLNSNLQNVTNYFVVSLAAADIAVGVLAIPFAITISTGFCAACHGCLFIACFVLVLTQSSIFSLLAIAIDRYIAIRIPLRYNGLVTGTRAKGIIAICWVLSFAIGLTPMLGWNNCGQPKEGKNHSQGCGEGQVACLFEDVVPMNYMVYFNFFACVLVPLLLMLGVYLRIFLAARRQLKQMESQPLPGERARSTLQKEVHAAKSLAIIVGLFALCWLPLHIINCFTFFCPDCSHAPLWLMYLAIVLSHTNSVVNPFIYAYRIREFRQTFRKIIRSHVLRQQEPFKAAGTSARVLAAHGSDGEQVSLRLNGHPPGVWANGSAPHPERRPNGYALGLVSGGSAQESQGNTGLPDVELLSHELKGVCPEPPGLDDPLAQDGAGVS
# Summary of the method: as §2, with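 “hA2ACHO” for “hA3CHO”, “1” for “2”, “[3H]ZM 241385” for “[3H]MRE 3008F20”, “MgCl2,” for “MgCl2, 1 mM EDTA,”, “60” for “120”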
# [8] = target: T1, Adenosine receptor A1 (Homo sapiens); test: Binding affinity to recombinant human A1 adenosine receptor allosteric site expressed in CHO cells assessed as [3H]CCPA Bmax shift at 10 uM after 90 mins relative to control; assay type: cell-based
# Summary of the method: as §3, with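 “[3H]CCPA” for “[3H]DPCPX”, “membranes. Membranes pretreated with adenosine deaminase 3 UI/mL for 30 min at 37 °C. Run” for “membranes, run”, “R-PIA.” for “DPCPX. KD and”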
# [9] = target: T1, Adenosine receptor A1 (Homo sapiens); test: Displacement of [3H]DPCPX from recombinant human A1 adenosine receptor expressed in CHO cells at 10 uM after 120 mins by scintillation counting; assay type: cell-based
# Summary of the method: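 Membranes from hA1CHO cells incubated with 1 nM [3H]DPCPX in 50 mM Tris–HCl pH 7.4 at 25 °C for 120 min. Compound added from a 100-fold DMSO stock, so 1% DMSO final, also present in controls. Bound ligand separated on GF/B filters and counted by scintillation. Result given as % of control specific binding.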
# [10] = target: T1, Adenosine receptor A1 (Homo sapiens); test: Allosteric enhancer activity at recombinant human A1 adenosine receptor expressed in CHO cells assessed as change in forskolin-induced cAMP production at 1 uM after 6 mins by radioimmunoassay; assay type: functional, cell-based; summary of the method: as §1
Activity [1] [%],Activity [2] [%],inhibition [3] [%],fold change (FC) [4],Activity [5] [%],fold change (FC) [6],inhibition [7] [%],fold change (FC) [8],inhibition [9] [%],Activity [10] [%],Compound
3.6,-7.4,0,1.2,-1,0.9,0,1.1,0,7.3,CC(C)N1CCN(Cc2csc(N)c2C(=O)c2ccc(Cl)cc2)CC1
1.3,4,0,1.2,2.1,0.9,0,1.1,0,1.3,Nc1scc(CN2CCN(c3c(F)cccc3F)CC2)c1C(=O)c1cccc(C(F)(F)F)c1
3.2,-77,0,3.5,1,1,1,4.2,2,-57,Nc1scc(CN2CCN(c3cccc(Cl)c3Cl)CC2)c1C(=O)c1ccc(Cl)cc1
-11,-47,0,3.4,-12,1,0,4.4,0,-27,Nc1scc(CN2CCN(c3ccc(C(F)(F)F)cc3)CC2)c1C(=O)c1cccc(C(F)(F)F)c1
-2.3,-61,6,3.3,0,1,0,3.9,0,-24,Nc1scc(CN2CCC(c3ccc(Cl)cc3)CC2)c1C(=O)c1ccc(Cl)cc1
-12,-60,3,4.5,-2.5,1,0,5.7,0,-47,Nc1scc(CN2CCN(c3ccc(Cl)c(C(F)(F)F)c3)CC2)c1C(=O)c1ccc(Cl)cc1
-13,-74,1,5.3,0,1.1,0,6.8,0,-51,Nc1scc(CN2CCN(c3ccc(OC(F)(F)F)cc3)CC2)c1C(=O)c1ccc(Cl)cc1
4.2,-82,0,3.7,-2.2,1,1,4.5,0,-43,Nc1scc(CN2CCN(Cc3ccc(Cl)cc3)CC2)c1C(=O)c1ccc(Cl)cc1
-23,-80,4,5,-12,1.1,1,6.3,1,-65,Nc1scc(CN2CCN(c3c(F)cccc3F)CC2)c1C(=O)c1ccc(Cl)cc1
-13,-62,3,3.8,-1.2,1,0,4.6,1,-60,Nc1scc(CN2CCN(c3ccc(Cl)c(Cl)c3)CC2)c1C(=O)c1ccc(Cl)cc1
1,-62,0,1.4,-5,0.9,1,1.4,0,-25,Nc1scc(CN2CCN(CC(=O)c3ccc(Cl)cc3)CC2)c1C(=O)c1ccc(Cl)cc1
-10,-60,0,1.6,-6.2,0.9,0,1.6,1,-34,Nc1scc(CN2CCN(C(=O)c3ccc(Cl)cc3)CC2)c1C(=O)c1ccc(Cl)cc1
-7.5,-60,0,3.6,0,1,0,4.4,0,-39,Nc1scc(CN2CCN(c3ccccc3C(F)(F)F)CC2)c1C(=O)c1ccc(Cl)cc1
-6.2,-62,1,2.8,13,0.9,0,3.2,0,-42,Nc1scc(CN2CCN(c3cc(Cl)ccc3Cl)CC2)c1C(=O)c1ccc(Cl)cc1
-12,-62,0,4.7,-11,1.1,0,6,0,-35,Nc1scc(CN2CCN(c3cccc(F)c3)CC2)c1C(=O)c1cccc(C(F)(F)F)c1
-20,-77,1,3.7,-3.1,1,0,4.4,0,-59,Nc1scc(CN2CCN(c3cccc(Cl)c3)CC2)c1C(=O)c1ccc(Cl)cc1

Compound,Activity [1] [%],Activity [2] [%],inhibition [3] [%],fold change (FC) [4],Activity [5] [%],fold change (FC) [6],inhibition [7] [%],fold change (FC) [8],inhibition [9] [%],Activity [10] [%]
Nc1scc(CN2CCN(C(=O)Cc3ccc(Cl)cc3)CC2)c1C(=O)c1ccc(Cl)cc1,0,-42,0,1.5,2.1,0.9,0,1.5,1,-8.1
